Columns and labels:
Cricetinae gen. sp. [1] = experiment: Total cultures(0) versus active(7) at 10e-11 M conc. in hamster tracheal organ culture assay (TOC); format: functional, Trachea
How it was run: (§1)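 Tracheas from Syrian golden hamsters kept on a vitamin A deficient diet from birth to 30–32 days old. Cultured serum-free (CMRL 1066 with insulin, hydrocortisone, glutamine, antibiotics), one explant per dish, 50% O2/45% N2/5% CO2, 36 °C, rocked. 3 days without retinoid, then 7 days with retinoid, medium renewed three times. Histology on day 10. Active means keratin/keratohyaline granules absent. Usually duplicate, 6–7 tracheas per concentration.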

Cricetinae gen. sp. [2] = experiment: Total cultures(13) versus active(13) at 10e-9 M conc. in hamster tracheal organ culture assay (TOC); format: functional, Trachea; how it was run: as §1
Cricetinae gen. sp. [3] = experiment: Total cultures(6) versus active(6) at 10e-8 M conc. in hamster tracheal organ culture assay (TOC); format: functional, Trachea; how it was run: as §1
Cricetinae gen. sp. [4] = experiment: Total cultures(4) versus active(13) at 10e-10 M conc. in hamster tracheal organ culture assay (TOC); format: functional, Trachea; how it was run: as §1
Cricetinae gen. sp. [5] = experiment: Relative potency with respect to retinoic acid in hamster tracheal organ culture assay (TOC); format: functional, Cricetulus griseus, Trachea
Cricetinae gen. sp. [6] = experiment: ED50 of retinoid required to effect reversal of keratinization; format: functional; how it was run: as §1
[7] = target: T1, Ornithine decarboxylase (Mus musculus) (UniProt P00860); experiment: Percent inhibition of the induction of ornithine decarboxylase at 17 nmol dose in mouse dorsal epidermis (ODC assay); format: functional
T1 sequence (whole entry): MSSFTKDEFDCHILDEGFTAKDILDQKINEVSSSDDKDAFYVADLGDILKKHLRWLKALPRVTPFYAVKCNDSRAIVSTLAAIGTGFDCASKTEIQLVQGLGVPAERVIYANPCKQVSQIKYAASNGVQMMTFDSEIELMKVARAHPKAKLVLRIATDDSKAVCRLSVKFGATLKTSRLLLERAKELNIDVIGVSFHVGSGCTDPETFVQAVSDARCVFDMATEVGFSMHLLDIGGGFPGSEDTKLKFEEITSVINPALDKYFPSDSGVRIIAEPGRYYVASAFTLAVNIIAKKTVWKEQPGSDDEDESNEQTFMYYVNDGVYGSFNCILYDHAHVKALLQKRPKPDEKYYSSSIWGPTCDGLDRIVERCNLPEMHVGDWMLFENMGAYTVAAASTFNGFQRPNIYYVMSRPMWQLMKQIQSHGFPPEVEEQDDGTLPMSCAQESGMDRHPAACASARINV

Cricetinae gen. sp. [8] = experiment: Total cultures(14) versus active (6) at 10e-10 M conc. in hamster tracheal organ culture assay (TOC); format: functional, Trachea; how it was run: as §1
Cricetinae gen. sp. [9] = experiment: Total cultures(14) versus active (10) at 10e-9 M conc. in hamster tracheal organ culture assay (TOC); format: functional, Trachea; how it was run: as §1
[10] = target: T1, Ornithine decarboxylase (Mus musculus); experiment: Percent inhibition of the induction of ornithine decarboxylase at 1.7 nmol in mouse dorsal epidermis (ODC assay); format: functional
Cricetinae gen. sp. [11] = experiment: Total cultures(13) versus active (13) at 10e-8 M conc. in hamster tracheal organ culture assay (TOC); format: functional, Trachea; how it was run: as §1
Cricetinae gen. sp. [12] = experiment: Total cultures(12) versus active(13) at 10e-9 M conc. in hamster tracheal organ culture assay (TOC); format: functional, Trachea; how it was run: as §1
Cricetinae gen. sp. [13] = experiment: Total cultures(13) versus active(13) at 10e-8 M conc. in hamster tracheal organ culture assay (TOC); format: functional, Trachea; how it was run: as §1
Cricetinae gen. sp. [14] = experiment: Total cultures(5) versus active(13) at 10e-10 M conc. in hamster tracheal organ culture assay (TOC); format: functional, Trachea; how it was run: as §1
Cricetinae gen. sp. [15] = experiment: Total cultures(9) versus active(14) at 10e-10 M conc. in hamster tracheal organ culture assay (TOC); format: functional, Trachea; how it was run: as §1
Cricetinae gen. sp. [16] = experiment: Total cultures (1)versus active(6) at 10e-11 M conc. in hamster tracheal organ culture assay (TOC); format: functional, Trachea; how it was run: as §1
Cricetinae gen. sp. [17] = experiment: Total cultures(11) versus active(13) at 10e-9 M conc. in hamster tracheal organ culture assay (TOC); format: functional, Trachea; how it was run: as §1
Cricetinae gen. sp. [18] = experiment: Total cultures(7) versus active (7) at 10e-8 M conc. in hamster tracheal organ culture assay (TOC); format: functional, Trachea; how it was run: as §1
Cricetinae gen. sp. [19] = experiment: Total cultures (14) versus active (4) at 10e-10 M conc. in hamster tracheal organ culture assay (TOC); format: functional, Trachea; how it was run: as §1
Cricetinae gen. sp. [20] = experiment: Total cultures (14) versus active (8) at 10e-9 M conc. in hamster tracheal organ culture assay (TOC); format: functional, Trachea; how it was run: as §1
Cricetinae gen. sp. [21] = experiment: Total cultures(14) versus active (5) at 10e-10 M conc. in hamster tracheal organ culture assay (TOC); format: functional, Trachea; how it was run: as §1
Cricetinae gen. sp. [22] = experiment: Total cultures(14) versus active (6) at 10e-9 M conc. in hamster tracheal organ culture assay (TOC); format: functional, Trachea; how it was run: as §1
Cricetinae gen. sp. [23] = experiment: Total cultures(13) versus active (11) at 10e-8 M conc. in hamster tracheal organ culture assay (TOC); format: functional, Trachea; how it was run: as §1
Cricetinae gen. sp. [24] = experiment: Total cultures (13) versus active (4) at 10e-10 M conc. in hamster tracheal organ culture assay (TOC); format: functional, Trachea; how it was run: as §1
Cricetinae gen. sp. [25] = experiment: Total cultures(13) versus active (5) at 10e-9 M conc. in hamster tracheal organ culture assay (TOC); format: functional, Trachea; how it was run: as §1
Cricetinae gen. sp. [26] = experiment: Total cultures(11) versus active (5) at 10e-8 M conc. in hamster tracheal organ culture assay (TOC); format: functional, Trachea; how it was run: as §1
Cricetinae gen. sp. [27] = experiment: Total cultures(15) versus active (15) at 10e-8 M conc. in hamster tracheal organ culture assay (TOC); format: functional, Trachea; how it was run: as §1
Cricetinae gen. sp. [28] = experiment: Total cultures(15) versus active (14) at 10e-9 M conc. in hamster tracheal organ culture assay (TOC); format: functional, Trachea; how it was run: as §1
Cricetinae gen. sp. [29] = experiment: Total cultures(15) versus active (7) at 10e-10 M conc. in hamster tracheal organ culture assay (TOC); format: functional, Trachea; how it was run: as §1

Structure (SMILES) | Relative activity (Cricetinae gen. sp. [5]) | ED50 (Cricetinae gen. sp. [6]) [nM] | inhibition of control [7] [%] | inhibition of control [10] [%] | other results
CCOC(=O)c1ccc(/C=C(C)/C=C/C2=C(C)CCCC2(C)C)cc1 | 1 | 0.006 | 80 | – | Active/total cultures (Cricetinae gen. sp. [1]): 0%; Active/total cultures (Cricetinae gen. sp. [2]): 100%; Active/total cultures (Cricetinae gen. sp. [3]): 100%; Active/total cultures (Cricetinae gen. sp. [4]): 31%
CCOC(=O)c1ccc(/C=C(C)/C=C/C2=C(C)CCCC2(C)C)s1 | 3 | 0.02 | 77 | 67 | Active/total cultures (Cricetinae gen. sp. [8]): 43%; Active/total cultures (Cricetinae gen. sp. [9]): 71%; Active/total cultures (Cricetinae gen. sp. [11]): 100%
CC1=C(/C=C/C(C)=C(\F)c2ccc(C(=O)O)cc2)C(C)(C)CCC1 | 3 | 0.02 | 80 | 70 | Active/total cultures (Cricetinae gen. sp. [12]): 92%; Active/total cultures (Cricetinae gen. sp. [13]): 100%; Active/total cultures (Cricetinae gen. sp. [14]): 38%
CCOC(=O)c1ccc(/C=C(C)/C=C/C2=C(C)CCCC2(C)C)c(F)c1 | 5 | 0.006 | 46 | 8 | Active/total cultures (Cricetinae gen. sp. [15]): 64%; Active/total cultures (Cricetinae gen. sp. [3]): 100%; Active/total cultures (Cricetinae gen. sp. [16]): 17%; Active/total cultures (Cricetinae gen. sp. [17]): 85%
CCOC(=O)c1ccc(/C=C(C)/C=C/C2=C(C)CCCC2(C)C)cn1 | 0.4 | 0.008 | 60 | 29 | Active/total cultures (Cricetinae gen. sp. [18]): 100%; Active/total cultures (Cricetinae gen. sp. [19]): 29%; Active/total cultures (Cricetinae gen. sp. [20]): 57%
CCOC(=O)c1ccc(/C=C(C)\C=C\C2=C(C)CCCC2(C)C)s1 | 0.3 | 0.02 | 76 | 35 | Active/total cultures (Cricetinae gen. sp. [21]): 36%; Active/total cultures (Cricetinae gen. sp. [22]): 43%; Active/total cultures (Cricetinae gen. sp. [23]): 85%
CC1=C(/C=C/C(C)=C/c2ccc(C(=O)O)o2)C(C)(C)CCC1 | <<0.1 | 0.02 | 5 | 7 | Active/total cultures (Cricetinae gen. sp. [24]): 31%; Active/total cultures (Cricetinae gen. sp. [25]): 38%; Active/total cultures (Cricetinae gen. sp. [26]): 45%
CC1=C(/C=C/C(C)=C/c2ccc(C(=O)O)s2)C(C)(C)CCC1 | 2 | 0.02 | 67 | 42 | Active/total cultures (Cricetinae gen. sp. [27]): 100%; Active/total cultures (Cricetinae gen. sp. [28]): 93%; Active/total cultures (Cricetinae gen. sp. [29]): 47%

— ChEMBL document CHEMBL1122284, “Aromatic retinoic acid analogues. 2. Synthesis and pharmacological activity” (1983)
